Assay results collected from several papers.
Each line is one published result; the experiments were not run side by side.
CHRM1: Muscarinic acetylcholine receptor M1 (CHRM1, Homo sapiens, UniProt P11229)
PGR: Progesterone receptor (PGR, Homo sapiens, UniProt P06401)
SLCO1B1: Solute carrier organic anion transporter family member 1B1 (SLCO1B1, Homo sapiens, UniProt Q9Y6L6)

Structure (SMILES) | target | test | system | conditions | endpoint | result
Cc1nnc2n1-c1ccc(Cl)cc1C(c1ccccc1)=NC2 | Cytochrome P450 1A2 (CYP1A2, Homo sapiens, UniProt P05177) | enzyme activity, inhibitor, fluorescence |  |  | IC50 | > 100 µM
CC(C)(C)[C@H](NC(=O)C(F)(F)F)C(=O)N1C[C@H]2[C@@H]([C@H]1C(=O)N[C@H](C#N)C[C@@H]1CCNC1=O)C2(C)C | Cytochrome P450 3A4 (CYP3A4, Homo sapiens, UniProt P08684) | enzyme activity, inhibitor | human, liver microsomes |  | Ki | 22.6 µM
Clc1cccc(N2CCNCC2)c1Cl | CHRM1 | ligand displacement, radioligand |  | cell membranes | Ki | 25.1 µM
C[C@]1(O)CC[C@H]2[C@@H]3CCC4=CC(=O)CCC4=C3CC[C@@]21C | PGR | reporter gene, agonist |  |  | EC50 | 0.0008 µM
CCN1C[C@]2(COC)[C@H](O)C[C@H](OC)[C@@]34[C@@H]5C[C@@]6(O)[C@H](OC(=O)c7ccccc7)[C@@H]5[C@@](OC(C)=O)([C@@H]([C@H](OC)[C@H]23)[C@@H]14)[C@@H](O)[C@@H]6OC | SLCO1B1 | transporter uptake, inhibitor, fluorescence | CHO | 30 min, pH 7.4 | IC50 | > 100 µM
CCCCCCCNCCCc1ccc([N+](=O)[O-])cc1 | CHRM1 | ligand displacement, radioligand |  |  | Ki | 1.9 µM
CC(C)(C)[C@H](NC(=O)C(F)(F)F)C(=O)N1C[C@H]2[C@@H]([C@H]1C(=O)N[C@H](C#N)C[C@@H]1CCNC1=O)C2(C)C | Papain (Carica papaya, UniProt P00784) | enzyme activity, inhibitor |  |  | IC50 | > 10 µM
C[C@]12CC[C@H]3[C@@H](CCC4=CC(=O)CC[C@@H]43)[C@@H]1CC[C@@H]2O | PGR | ligand displacement |  |  | IC50 | 0.0678 µM
COC1CCN(CCC(C#N)(c2ccccc2)c2ccccc2)CC1 | Potassium voltage-gated channel subfamily A member 3 (Kcna3, Mus musculus, UniProt P16390) | ion current, inhibitor, patch clamp |  |  | IC50 | > 100 µM
C[C@]12CC[C@H]3[C@@H](CCC4=CC(=O)CC[C@@]43C)[C@@H]1CC[C@@H]2O | PGR | ligand displacement |  |  | IC50 | > 0.5 µM
CCOC(=O)c1cncn1[C@H](C)c1ccccc1 | SLCO1B1 | transporter uptake, inhibitor, fluorescence | CHO | 30 min, pH 7.4 | IC50 | > 100 µM
